How the values were obtained:
[1] = system: Rattus norvegicus; assay: Antiinflammatory activity in albino rat assessed as inhibition of formalin-induced paw edema at 20 mg/kg, po administered 1 hr prior to formalin challenge measured after 1 hr by plethysmometric analysis relative to control; format: functional
How it was run: (§1)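 Male albino rats, 180-200 g, five per group. Test compounds given orally at 20 mg/kg; diclofenac Na reference at 20 mg/kg po. After 1 h, 2% formalin (0.1 ml) injected subplantar into left hind paw under light ether anaesthesia. Paw volume read by water plethysmometer at 0, 1, 2 and 4 h. % inhibition of edema increase (Vt−Vo) calculated versus control; mean ± S.E.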

[2] = system: Rattus norvegicus; assay: Antiinflammatory activity in albino rat assessed as inhibition of formalin-induced paw edema at 20 mg/kg, po administered 1 hr prior to formalin challenge measured after 4 hrs by plethysmometric analysis relative to control; format: functional; how it was run: as §1
[3] = system: Rattus norvegicus; assay: Analgesic activity in albino rat assessed as increase in tail withdrawal latency at 20 mg/kg, po after 4 hrs relative to control; format: functional
How it was run: (§2)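 Male albino rats, 120-150 g, five per group, free access to food and water. Compounds given orally at 20 mg/kg; control group kept, diclofenac Na reference at 20 mg/kg po. Tail withdrawal after immersion in 55 °C water. Reaction time read at 1, 2 and 4 h. Reported as mean ± S.E. and as % increase over basal values. ANOVA with Student-Newman-Keuls, P < 0.05.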

[4] = system: Rattus norvegicus; assay: Antiinflammatory activity in albino rat assessed as inhibition of formalin-induced paw edema at 20 mg/kg, po qd administered 7 days measured on day 8 post formalin challenge by plethysmometric analysis relative to control; format: functional
How it was run: (§3)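 Sub-acute model in rats. Compounds given orally at 20 mg/kg daily for 7 consecutive days. 2% formalin (0.1 ml) injected subplantar into left hind paw under light ether anaesthesia 1 h after the day-1 dose, with a second injection on day 3. Paw volume measured plethysmographically on days 1 and 8. Inhibition calculated versus control.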

[5] = system: Rattus norvegicus; assay: Antiinflammatory activity in po dosed albino rat assessed as inhibition of formalin-induced paw edema administered 1 hr prior to formalin challenge measured after 2 hrs by plethysmometric analysis; format: functional
How it was run: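 Male albino rats, 180-200 g, groups of five, dosed orally at 5, 10, 20, 40 and 50 mg/kg. After 1 h, 2% formalin (0.1 ml) injected subplantar into left hind paw. Paw edema inhibition measured plethysmometrically 2 h after formalin injection. ED50 derived from these doses.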

[6] = system: Rattus norvegicus; assay: Antiinflammatory activity in albino rat assessed as inhibition of formalin-induced paw edema at 20 mg/kg, po administered 1 hr prior to formalin challenge measured after 2 hrs by plethysmometric analysis relative to control; format: functional; how it was run: as §1
[7] = Acute toxicity in po dosed rat assessed as mortality after 24 hrs; format: organism-based; conditions: in vivo, read-out: ALD50
How it was run: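 Male rats, 180-200 g, groups of five, fasted 24 h before dosing. Compounds given orally at graded doses of 0.1-0.3 g/kg body weight. Mortality at each dose level recorded after 24 h to estimate approximate acute lethal dose (ALD50).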

[8] = system: Rattus norvegicus; assay: Ulcerogenic activity in albino rat assessed as appearance of hyperemia at 300 mg/kg, po bid administered for 3 days measured after 6 hrs post last dose relative to control; format: toxicity, organism-based; design: dose 300 mg/kg, route oral; conditions: in vivo
How it was run: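 Rats received 300 mg/kg per day orally as two equal doses at 0 and 12 h for three successive days, with water ad libitum. Controls received 1% gum acacia orally. Animals were killed with diethyl ether 6 h after the last dose. Stomachs were removed and inspected grossly for hyperemia and ulceration. Diclofenac Na served as reference.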

[9] = system: Rattus norvegicus; assay: Analgesic activity in albino rat assessed as increase in tail withdrawal latency at 20 mg/kg, po after 1 hr relative to control; format: functional; how it was run: as §2
[10] = system: Rattus norvegicus; assay: Antiinflammatory activity in albino rat assessed as inhibition of formalin-induced paw edema at 20 mg/kg, po qd administered 7 days measured on day 1 post formalin challenge by plethysmometric analysis relative to control; format: functional; how it was run: as §3
[11] = system: Rattus norvegicus; assay: Analgesic activity in albino rat assessed as increase in tail withdrawal latency at 20 mg/kg, po after 2 hrs relative to control; format: functional; how it was run: as §2

| SMILES | inhibition in vivo at 20 mg/kg [1] | inhibition in vivo at 20 mg/kg [2] | Activity [3] | inhibition in vivo at 20 mg/kg [4] | ED50 [5] | inhibition in vivo at 20 mg/kg [6] | LD50 at 24 h [7] | Activity [8] | Activity [9] | inhibition in vivo at 20 mg/kg [10] | Activity [11] |
| --- | --- | --- | --- | --- | --- | --- | --- | --- | --- | --- | --- |
| Cc1sc2nc3[nH]c(CC(=O)Nc4ccccc4)nn3c(=O)c2c1C | 42% | 40% | 51% | 37% | 26.1 mg/kg | 37% | > 300 mg/kg | 20% | 21% | 50% | 36% |
| CCOC(=O)Cc1nn2c(=O)c3c(C)c(C)sc3nc2[nH]1 | 47% | 56% | 62% | 40% | 28.1 mg/kg | 53% | > 300 mg/kg | 20% | 19% | 47% | 47% |
| Cc1sc2nc3ncc(-c4ccc(Br)cc4)nn3c(=O)c2c1C | 13% | 27% | 28% | 25% |  | 5% |  |  | 13% | 33% | 24% |
| Cc1sc2nc3[nH]c(CC#N)nn3c(=O)c2c1C | 42% | 36% | 64% | 38% | 29 mg/kg | 25% | > 300 mg/kg | 20% | 41% | 47% | 53% |
| Cc1sc2nc3[nH]c(Nc4ccc(Cl)cc4)nn3c(=O)c2c1C | 9% | 11% | 54% | 24% |  | 6% |  |  | 26% | 36% | 40% |
| Cc1ccc(-c2cnc3nc4sc(C)c(C)c4c(=O)n3n2)cc1 | 21% | 27% | 29% | 22% |  | 28% |  |  | 13% | 25% | 25% |
| O=C([O-])Cc1ccccc1Nc1c(Cl)cccc1Cl.[Na+] [DICLOFENAC SODIUM] | 38% | 52% | 56% | 40% | 25.1 mg/kg |  |  | 20% | 30% | 44% |  |
